The values below come from ChEMBL document CHEMBL2203112, “Synthesis, evaluation of anti-HIV-1 and anti-HCV activity of novel 2',3'-dideoxy-2',2'-difluoro-4'-azanucleosides” (Bioorg Med Chem, 2012).

One assay concerns Hepatitis C virus. The assay is described as follows: Antiviral activity against HCV assessed as inhibition of viral replication at 10 uM. Type of assay: functional, organism-based. To be noted: Hepacivirus hominis. In a few lines: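 HCV replicon assay with a single test concentration of 10 μM; 2′-C-Me-cytidine served as positive control.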
Another assay concerns Vero. The assay is described as follows: Cytotoxicity against african green monkey Vero cells. Format: cell-based. As to conditions: Chlorocebus sabaeus. In a few lines:
(§1)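 Cytotoxicity measured in lymphocytic CEM cells and in Vero (African green monkey kidney) cells; expressed as IC50 (μM).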

A further assay deals with CCRF-CEM. Description: Cytotoxicity against human CEM cells. Format: cell-based. The gist of the method:
as §1

Another assay deals with PBMC. The assay is described as follows: Cytotoxicity against human PBMC. Format: cell-based. The gist of the method: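 Cytotoxicity measured in uninfected, phytohemagglutinin-stimulated human PBM cells; expressed as IC50 (μM).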
Assay [1] relates to Human immunodeficiency virus 1. The assay is described as follows: Antiviral activity against HIV1 LAI infected in human PBMC assessed as inhibition of viral replication. Type of assay: functional, organism-based. As to conditions: Human immunodeficiency virus 1, LAI.

Calls of active or inactive are those of the source. The rule behind the calls is not given here.

By IC50 is commonly meant the concentration at which inhibition is half-maximal. As usually defined, the EC50 is the concentration that produces a half-maximal response. As a reminder, the EC90 is the concentration needed for an effect of 90%. With `CC(C)(C)OC(=O)N1[C@H](CO)CC(F)(F)[C@H]1n1cc(F)c(=O)[nH]c1=O`, the inhibition result in the assay with Hepatitis C virus is “inactive”. Further, the values for the half-maximal inhibitory concentration (IC50) in the assay on Vero, in the assay with CCRF-CEM and with PBMC were over 100 µM, over 100 µM and 30.5 µM, respectively. For the same compound, in assay [1], the EC50 was determined as 36.9 µM. For the same compound, in assay [1], the EC90 came to 75.6 µM.

With `CC(C)(C)OC(=O)N1[C@H](CO)CC(F)(F)[C@@H]1n1cc(F)c(=O)[nH]c1=O`, the inhibition entry with Hepatitis C virus was “inactive”. Moreover, the half-maximal inhibitory concentration (IC50) is over 100 µM in the assay on Vero, over 100 µM with CCRF-CEM and 28.2 µM in the assay on PBMC. For the same compound, in assay [1], the 50% effective concentration (EC50) was 44.5 µM. For the same compound, the EC90 in assay [1] amounted to 90.8 µM.

Regarding `CC(C)(C)OC(=O)N1[C@H](CO)CC(F)(F)[C@@H]1n1ccc(=O)[nH]c1=O`, the inhibition entry in the assay with Hepatitis C virus was “inactive”. Moreover, the IC50 with Vero was 44.4 µM; with CCRF-CEM, over 100 µM; with PBMC, 81.4 µM. In assay [1], the concentration for a half-maximal effect (EC50) is over 100 µM. In addition, the EC90 in assay [1] is over 100 µM.

Turning to `CC(C)(C)OC(=O)N1[C@H](CO)CC(F)(F)[C@H]1n1ccc(=O)[nH]c1=O`, the inhibition entry with Hepatitis C virus was “inactive”. For the same compound, the IC50 in the assay with Vero, with CCRF-CEM and in the assay on PBMC was over 100 µM throughout. Also, the EC50 in assay [1] is over 100 µM. For the same compound, the EC90 in assay [1] is over 100 µM.

Take `CC(C)(C)OC(=O)N1C(n2cnc3c(Cl)ncnc32)C(F)(F)C[C@H]1CO` (single isomer, unassigned; 26) [listing 1 of 2 here]: the results for the IC50 in the assay on Vero, in the assay with CCRF-CEM and in the assay with PBMC were over 100 µM, 57.1 µM and over 100 µM, respectively. Also, the EC50 in assay [1] was over 100 µM. Further, in assay [1], the concentration for an effect of 90% (EC90) was over 100 µM.

As to `CC(C)(C)OC(=O)N1C(n2cnc3c(Cl)ncnc32)C(F)(F)C[C@H]1CO` (single isomer, unassigned; 26) [listing 2 of 2 here], the inhibition result in the assay on Hepatitis C virus was “inactive”.

`CC(C)(C)OC(=O)N1C(n2cnc3c(Cl)ncnc32)C(F)(F)C[C@H]1CO` (single isomer, unassigned; 27) [listing 1 of 2 here]: the figures for the IC50 with Vero, with CCRF-CEM and in the assay on PBMC were over 100 µM, 38.1 µM and 58.1 µM, respectively. Also, the EC50 in assay [1] was 64.5 µM. Besides, in assay [1], the EC90 was over 100 µM.

`CC(C)(C)OC(=O)N1C(n2cnc3c(Cl)ncnc32)C(F)(F)C[C@H]1CO` (single isomer, unassigned; 27) [listing 2 of 2 here]: in the assay with Hepatitis C virus, the inhibition result is “inactive”.

Turning to `CC(C)(C)OC(=O)N1C(n2cnc3ncnc(Cl)c32)C(F)(F)C[C@H]1CO` (single isomer, unassigned; 28) [listing 1 of 2 here], the half-inhibitory concentration (IC50) with Vero, in the assay on CCRF-CEM and in the assay on PBMC was over 100 µM throughout. The EC50 in assay [1] is over 100 µM. Besides, in assay [1], the EC90 is over 100 µM.

Regarding `CC(C)(C)OC(=O)N1C(n2cnc3ncnc(Cl)c32)C(F)(F)C[C@H]1CO` (single isomer, unassigned; 28) [listing 2 of 2 here], the inhibition result in the assay on Hepatitis C virus is “inactive”.

For the compound `CC(C)(C)OC(=O)N1C(n2cnc3ncnc(Cl)c32)C(F)(F)C[C@H]1CO` (single isomer, unassigned; 29) [listing 1 of 2 here], the figures for the IC50 in the assay with Vero, with CCRF-CEM and with PBMC were over 100 µM, 55.4 µM and 59.5 µM, respectively. Further, in assay [1], the EC50 worked out at 92.3 µM. Besides, the 90% effect concentration (EC90) in assay [1] was over 100 µM.

For `CC(C)(C)OC(=O)N1C(n2cnc3ncnc(Cl)c32)C(F)(F)C[C@H]1CO` (single isomer, unassigned; 29) [listing 2 of 2 here], in the assay with Hepatitis C virus, the inhibition result was “inactive”.

For the compound `CC(C)(C)OC(=O)N1C(n2cnc3c(N)ncnc32)C(F)(F)C[C@H]1CO` (single isomer, unassigned; 30) [listing 1 of 2 here], the IC50 with Vero, in the assay with CCRF-CEM and with PBMC was over 100 µM each time. In assay [1], the half-maximal effective concentration (EC50) was over 100 µM. Further, the concentration for an effect of 90% (EC90) in assay [1] was over 100 µM.

As for `CC(C)(C)OC(=O)N1C(n2cnc3c(N)ncnc32)C(F)(F)C[C@H]1CO` (single isomer, unassigned; 30) [listing 2 of 2 here], in the assay with Hepatitis C virus, the inhibition result is “inactive”.

Turning to `CC(C)(C)OC(=O)N1C(n2cnc3c(N)ncnc32)C(F)(F)C[C@H]1CO` (single isomer, unassigned; 31) [listing 1 of 2 here], the IC50 in the assay with Vero, in the assay on CCRF-CEM and with PBMC was over 100 µM in each case. Besides, in assay [1], the concentration giving a half-maximal response (EC50) is over 100 µM. The EC90 in assay [1] is over 100 µM.

As for `CC(C)(C)OC(=O)N1C(n2cnc3c(N)ncnc32)C(F)(F)C[C@H]1CO` (single isomer, unassigned; 31) [listing 2 of 2 here], the inhibition entry with Hepatitis C virus is “inactive”.

Take `CC(C)(C)OC(=O)N1C(n2cnc3ncnc(N)c32)C(F)(F)C[C@H]1CO` (single isomer, unassigned; 32) [listing 1 of 2 here]: the IC50 with Vero, with CCRF-CEM and in the assay with PBMC was over 100 µM each time. Moreover, in assay [1], the EC50 is over 100 µM. For the same compound, the EC90 in assay [1] was over 100 µM.

Take `CC(C)(C)OC(=O)N1C(n2cnc3ncnc(N)c32)C(F)(F)C[C@H]1CO` (single isomer, unassigned; 32) [listing 2 of 2 here]: the inhibition entry in the assay with Hepatitis C virus was “inactive”.

`CC(C)(C)OC(=O)N1C(n2cnc3ncnc(N)c32)C(F)(F)C[C@H]1CO` (single isomer, unassigned; 33) [listing 1 of 2 here]: the IC50 in the assay on Vero, in the assay with CCRF-CEM and in the assay on PBMC was over 100 µM in each case. In addition, the EC50 in assay [1] was over 100 µM. In assay [1], the EC90 is over 100 µM.

With `CC(C)(C)OC(=O)N1C(n2cnc3ncnc(N)c32)C(F)(F)C[C@H]1CO` (single isomer, unassigned; 33) [listing 2 of 2 here], the inhibition entry in the assay with Hepatitis C virus is “inactive”.

Regarding `Cc1cn([C@H]2C[C@H](N=[N+]=[N-])[C@@H](CO)O2)c(=O)[nH]c1=O` [ZIDOVUDINE], the inhibition entry in the assay with Hepatitis C virus was “inactive”. Also, the 50% inhibitory concentration (IC50) in the assay on PBMC is over 100 µM. Also, the EC90 in assay [1] came out at 0.0027 µM.
